High-throughput results from PubChem BioAssay.
HNF4A DNA FP: change in binding of human HNF4 alpha to DNA; 360,000 tested, 0.3% active; AID 1224865; activity change, % at 10 µM; HNF4a-FITC DNA binding, fluorescence polarization, 1 h; in the data active = activity change above about 30%, passing the limit was not always enough
Target sequence (P41235 whole entry, looked up): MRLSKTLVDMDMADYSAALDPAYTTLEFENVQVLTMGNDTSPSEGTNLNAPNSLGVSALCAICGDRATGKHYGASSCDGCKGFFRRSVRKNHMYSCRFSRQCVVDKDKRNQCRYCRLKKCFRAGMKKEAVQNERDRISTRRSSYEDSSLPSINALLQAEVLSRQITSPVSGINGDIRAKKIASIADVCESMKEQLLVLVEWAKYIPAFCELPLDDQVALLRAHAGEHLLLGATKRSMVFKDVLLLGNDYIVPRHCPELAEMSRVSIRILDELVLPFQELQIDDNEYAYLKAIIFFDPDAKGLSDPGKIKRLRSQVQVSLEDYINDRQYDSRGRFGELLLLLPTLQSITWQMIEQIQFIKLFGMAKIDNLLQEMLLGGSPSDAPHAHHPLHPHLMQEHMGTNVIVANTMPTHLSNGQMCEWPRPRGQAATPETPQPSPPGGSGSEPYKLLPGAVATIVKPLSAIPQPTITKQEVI
Myeloid diff 2: promotes myeloid progenitor differentiation | AID 624256 | 360,000 tested, 1% active | calls only at 10 µM | ER-HoxA9 myeloid progenitors, lysozyme-GFP differentiation, flow cytometry;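 active = normalized GFP-positive differentiation at or above the plate's own cutoff, the solvent-only control mean plus 3 SD; inconclusive = no clear call, values can overlap the other calls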;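 also: cells exposed to compound for four days before flow analysis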
SENP1 FRET inh: SENP1 (human) catalytic domain inhibition; Q9P0U3; recombinant SENP1 catalytic domain, CyPet-SUMO1-YPet FRET cleavage; inhibition, % at 10 µM; 360,000 tested, 0.21% active;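 active = inhibition at least 30% at 10 µM, raw YFP signal under a set limit, fluorescence ratio 0.5 to 1.5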;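 also: 0% = enzyme with DMSO and 100% = no enzyme wells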
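Test system: human SENP1 catalytic domain; medium: Tris pH 8 buffer plus EDTA, NaCl, BME, BSA, NP40, catalase; incubation: 50 min reaction at room temperature; technique: FRET, CFP and YFP emission; controls: no-enzyme low control and enzyme-plus-DMSO high control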
Cardio protect: protects H9c2 cardiomyocytes from peroxide injury | protection from H2O2 cell death, % at 20 µM | AID 588492 | H2O2 injury protection, ATPLite, 2 h | 360,000 tested, 0.63% active;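 active = compounds giving at least 50% protection of heart cells from peroxide-induced death in the single-dose screen, raw or plate-pattern-corrected value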;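 also: 0% = DMSO wells with peroxide and 100% = DMSO wells without peroxide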
Pemphigus Ab inh: blocks pemphigus antibody binding to human desmoglein-3; P32926; DSG3-coupled beads, scFv-anti-DSG3-GFP binding, flow cytometry; stronger effect = lower value; binding (percent of control), % at 10 µM; 310,000 tested, 0.48% active; AID 588358;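 active = binding more than 3 SD below its plate's average and above zero; inconclusive = below that plate limit but binding exactly zero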;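 also: hits lower antibody fragment binding to DSG3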
Granule exo inh: blocks lytic granule exocytosis; 360,000 tested, 0.66% active; TALL-104 LAMP-1 surface exposure, flow cytometry; cells stimulated with thapsigargin and PMA; AID 651702; inhibition, % at 10 µM;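 active = inhibition above about 55%, limit read from the data; inconclusive = no clear call, values can overlap the other calls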
* hit, by the source's call; i = inactive; ? = inconclusive; . = no result given; + = active, no number. Sampled rows, rich in hits. Any-hit rate of the full collection: about 3%.

SMILES	HNF4A DNA FP	Myeloid diff 2	SENP1 FRET inh	Cardio protect	Pemphigus Ab inh	Granule exo inh
COc1ccc(NC(=O)c2ccco2)cc1NC(=O)c1ccccc1F	-1	i	0	-5	85*	-4
CCCCNc1nc2sc3c(c2c(=O)n1-c1cccc(Cl)c1)CCN(C)C3	25	?	-39	-6	117	0
CC(C)N1C(=O)/C(=C\c2nc3ccccc3c(=O)[nH]2)c2ccccc21	11	i	-2	85*	.	98*
Cc1n[nH]c(C)c1Sc1ccccc1N=Cc1cc(Cl)cc([N+](=O)[O-])c1O	3	i	24	-2	109	5
CCCOc1ccc(F)cc1-c1cc(C(=O)NCCOC)[nH]n1	0	i	2	-1	.	-4
Cc1ccc(S(=O)(=O)N(C)CC(=O)Nc2nnc(CC(C)C)s2)cc1	-1	i	-2	0	105	-1
Cc1cc(N)nc(SCC(=O)N2C(C)CCCC2C)n1 (centres undefined)	2	i	0	0	92	2
C=C(Br)CN1[C@@H](Cc2ccccc2)[C@H](O)[C@@]23C=C[C@@H](C[C@@H]2S1(=O)=O)O3	3	i	-1	4	86*	5
O=C1c2ccccc2C(=O)N1/N=C/c1ccc(O)c(O)c1	-4	i	1	62*	.	-4
O=C(NNC(=O)C(c1ccccc1)c1ccccc1)c1ccccn1	-1	?	0	51*	94	4
CC1=Nc2ccccc2N=C(NC(=O)c2ccccc2)C1c1ccccc1 (centres undefined)	1	i	-2	21	91	0
O=C1c2ccccc2C(=O)N1CCCN1C(=O)c2ccccc2C1=O	2	i	-2	2	-1.0*	10
CSc1nc(N)nc2c1ncn2CC(=O)Nc1ccc(C)c(C)c1	2	i	1	-20	97	1
Cc1ccc(C(=O)N/C(=C\c2ccc(-c3ccccc3[N+](=O)[O-])o2)C(=O)NCCN(C)C)cc1	0	i	-50	-22	108	40
Cn1cccc1C(=O)OCC(=O)Nc1sccc1C#N	5	i	-9	4	93	-7
CS(=O)(=O)Nc1cccc(NC(=O)C2Cc3c(-c4cccc(F)c4)ccnc3O2)c1 (centres undefined)	3	+	1	3	.	8
CCOCCn1ccc2c(OCC(=O)Nc3cc(OC)ccc3OC)cccc2c1=O	0	?	4	53*	97	-1
COc1ccc(C(=O)c2coc3c2C(=O)C(=O)c2ccccc2-3)cc1	0	i	1	-3	108	98*
CCN1C[C@@H]2[C@@H]3C(=O)N(Cc4ccccc4)C(=O)[C@@H]3[C@](C)(C1=O)N2C(=O)c1ccccc1	-5	i	0	-3	98	1
COc1ccc(C(=O)C[n+]2cccc3cc(OC)ccc32)cc1	0	.	-26	-6	101	6
O=C(COc1ccccc1C(=O)N/N=C\c1ccc(O)c(O)c1)N/N=C/c1ccc(O)c(O)c1	-42	i	3	54*	108	-1
COc1cc2ccccc2cc1C(=O)Nc1ccc(Br)cn1	1	i	1	-6	89*	-5
CCOC(=O)c1sc2nc3c(cc2c1N)C(=O)CC(C)(C)C3	4	i	3	4	85	0
COc1cc(C)ccc1OCc1cc(C(=O)NC2CCOCC2)no1	-3	i	-2	4	110	-2
Nc1ccc2nc(SCc3ccccc3F)sc2c1	3	i	-3	-10	105	-5
O=C(Nc1ccnn1C1CCN(Cc2ccc(CO)o2)CC1)c1ccccc1	1	i	0	-2	96	6
COC(=O)c1ccccc1NC(=O)C1CCCO1 (centres undefined)	1	+	1	5	104	-1
COc1cccc(/C=N/NC(=S)NCCc2ccccc2)c1OC	3	i	2	-8	70*	17
CCCc1nnc(NC(=O)CCC(=O)NC2CCCc3ccccc32)s1 (centres undefined)	-7	i	1	3	39*	-1
